Test results as given in ChEMBL document CHEMBL1154944, “Azole-based inhibitors of AKT/PKB for the treatment of cancer” (Bioorg Med Chem Lett, 2010).

Tests used:
[1] = Inhibition of PKA
[2] = biological target: Cyclin-dependent kinase 2 (Homo sapiens, UniProt P24941); assay: Inhibition of CDK2
[3] = biological target: T1, RAC-alpha serine/threonine-protein kinase (Homo sapiens, UniProt P31749); assay: Inhibition of AKT1 after 10 mins by [gamma33]ATP assay
[4] = Cytotoxicity against human U87MG cells after 3 days by alamar blue assay; type: functional, cell-based, U-87MG ATCC; conditions: U-87 MG, 72 h
How it was run: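 U-87 MG cells seeded at 6000 cells/well in 5% FBS and treated with threefold serial dilutions for three days. Viability read by alamarBlue staining.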

[5] = biological target: Mast/stem cell growth factor receptor Kit (Homo sapiens, UniProt P10721); assay: Inhibition of cKIT
[6] = biological target: Vascular endothelial growth factor receptor 2 (Homo sapiens, UniProt P35968); assay: Inhibition of KDR
Mus musculus [7] = assay: Inhibition of HGF-stimulated AKT signaling pathway in mouse liver assessed as phosphorylated PRAS40 level at 30 mg/kg, po dosed 6 hrs prior to HGF challenge and measured after 5 mins by ELISA; type: functional
How it was run: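 Mice (n = 3, female) dosed 30 mg/kg po in 0.1% PBS/BSA. At 6 h, HGF given by tail-vein injection. Livers harvested 5 min later, and phospho- and total PRAS40 measured by ELISA; inhibition taken from pPRAS40/total ratio. Factorial ANOVA with Dunnett's post hoc test.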

Mus musculus [8] = assay: Toxicity in human U87MG cells xenografted CD1 nude mouse assessed as loss in body weight po QD for 18 days relative to control; type: organism-based, U-87MG ATCC; conditions: in vivo, 432 h
How it was run: (§1)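 10-week-old female CD1 nude mice injected sc in the flank with 5 × 10⁶ U-87 MG cells in DMEM. On day 10, randomized (n = 10) at ~200 mm³, then dosed po once daily for 18 d with supplemented diet. Tumors and body weight recorded twice weekly. Volume = length × width × height, analyzed by RMANOVA versus vehicle.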

U-87 MG = assay: Inhibition of tumor growth in human U87MG cells xenografted in CD1 nude mouse assessed as tumor volume po QD for 18 days relative to control; type: functional, organism-based; conditions: U-87MG ATCC; how it was run: as §1
[9] = Half life in Sprague-Dawley rat at 2 mg/kg, iv; type: ADME, organism-based; parameters: dose 2 mg/kg, route intravenous; conditions: in vivo
How it was run: (§2)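 Male Sprague Dawley rats (n = 3) given 2 mg/kg intravenously in DMSO.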

[10] = Plasma concentration in mouse at 30 mg/kg, po after 6 hrs; type: ADME, organism-based; parameters: dose 30 mg/kg, route oral
[11] = Oral bioavailability in Sprague-Dawley rat at 5 mg/kg; type: ADME, organism-based; conditions: in vivo
How it was run: (§3)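 Male Sprague Dawley rats (n = 3) given 5 mg/kg orally in 2% HPMC, 1% Tween 80, pH 2.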

[12] = Volume of distribution at steady state in Sprague-Dawley rat at 2 mg/kg, iv; type: ADME, organism-based; parameters: dose 2 mg/kg, route intravenous; conditions: in vivo, read-out: Vdss; how it was run: as §2
[13] = biological target: Cyclin-dependent kinase 1 (Homo sapiens, UniProt P06493); assay: Inhibition of CDK1
[14] = Plasma concentration in human U87MG cells xenografted CD1 nude mouse at 30 mg/kg, po QD for 18 days measured after 3 hrs post last dose; type: ADME, organism-based, U-87MG ATCC; parameters: dose 30 mg/kg, route oral
How it was run: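 Female CD1 nude mice bearing U-87 MG tumors (n = 10) dosed 30 mg/kg po daily for 18 d. Plasma sampled 3 h after the last dose.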

[15] = biological target: T1, RAC-alpha serine/threonine-protein kinase; assay: Inhibition of human AKT1 in human U87MG cells assessed as PRAS40 phosphorylation after 1 hr by ELISA; type: cell-based, U-87MG ATCC
How it was run: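 U-87 MG cells in 5% FBS incubated with inhibitor in threefold serial dilutions for 1 h at 37 °C, then lysed. Phospho-PRAS40 (Thr246) quantified by ELISA and normalized to total PRAS40. Mean ± SD where three or more measurements.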

[16] = Antitumor activity against human U87MG cells xenografted in CD1 nude mouse assessed as inhibition of tumor growth at 30 mg/kg, po QD for 18 days relative to control; type: functional, U-87MG ATCC; conditions: U-87 MG, 432 h, read-out: GI; how it was run: as §1
[17] = AUC (0 to 24 hrs) in Sprague-Dawley rat at 5 mg/kg, po; type: ADME, organism-based; parameters: time < 24 hr, dose 5 mg/kg, route oral; conditions: plasma; how it was run: as §3
[18] = Cmax in Sprague-Dawley rat at 5 mg/kg, po; type: ADME, organism-based; parameters: dose 5 mg/kg, route oral; conditions: in vivo; how it was run: as §3
U-87MG ATCC = assay: Selectivity ratio of IC50 for AKT1 in human U87MG cells to IC50 for AKT1; type: cell-based
[19] = Clearance in Sprague-Dawley rat at 2 mg/kg, iv; type: ADME, organism-based; parameters: dose 2 mg/kg, route intravenous; conditions: in vivo; how it was run: as §2

T1 sequence (P31749 whole entry): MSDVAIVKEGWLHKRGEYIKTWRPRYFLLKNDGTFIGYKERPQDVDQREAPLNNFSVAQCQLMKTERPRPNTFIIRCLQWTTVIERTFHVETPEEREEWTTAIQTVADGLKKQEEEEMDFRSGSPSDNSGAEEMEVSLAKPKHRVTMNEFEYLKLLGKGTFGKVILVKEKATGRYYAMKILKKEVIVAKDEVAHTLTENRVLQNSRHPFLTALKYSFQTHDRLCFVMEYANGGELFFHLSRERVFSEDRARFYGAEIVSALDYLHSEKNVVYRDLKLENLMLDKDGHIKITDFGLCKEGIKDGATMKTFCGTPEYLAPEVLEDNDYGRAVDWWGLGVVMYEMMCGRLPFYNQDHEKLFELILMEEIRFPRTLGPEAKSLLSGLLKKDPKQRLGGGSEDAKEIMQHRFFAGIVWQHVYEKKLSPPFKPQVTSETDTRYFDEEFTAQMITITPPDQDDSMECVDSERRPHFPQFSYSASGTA
Chain of Cyclin-dependent kinase 1 (P06493 whole entry): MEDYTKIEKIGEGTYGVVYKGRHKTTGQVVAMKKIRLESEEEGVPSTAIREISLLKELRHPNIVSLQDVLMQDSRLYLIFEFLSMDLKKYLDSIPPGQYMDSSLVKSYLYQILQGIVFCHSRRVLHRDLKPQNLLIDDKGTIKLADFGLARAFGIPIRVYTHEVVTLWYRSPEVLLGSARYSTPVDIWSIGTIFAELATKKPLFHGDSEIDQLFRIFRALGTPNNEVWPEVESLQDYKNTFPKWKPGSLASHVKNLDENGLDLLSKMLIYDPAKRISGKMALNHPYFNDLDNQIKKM
Chain of Vascular endothelial growth factor receptor 2 (P35968 whole entry): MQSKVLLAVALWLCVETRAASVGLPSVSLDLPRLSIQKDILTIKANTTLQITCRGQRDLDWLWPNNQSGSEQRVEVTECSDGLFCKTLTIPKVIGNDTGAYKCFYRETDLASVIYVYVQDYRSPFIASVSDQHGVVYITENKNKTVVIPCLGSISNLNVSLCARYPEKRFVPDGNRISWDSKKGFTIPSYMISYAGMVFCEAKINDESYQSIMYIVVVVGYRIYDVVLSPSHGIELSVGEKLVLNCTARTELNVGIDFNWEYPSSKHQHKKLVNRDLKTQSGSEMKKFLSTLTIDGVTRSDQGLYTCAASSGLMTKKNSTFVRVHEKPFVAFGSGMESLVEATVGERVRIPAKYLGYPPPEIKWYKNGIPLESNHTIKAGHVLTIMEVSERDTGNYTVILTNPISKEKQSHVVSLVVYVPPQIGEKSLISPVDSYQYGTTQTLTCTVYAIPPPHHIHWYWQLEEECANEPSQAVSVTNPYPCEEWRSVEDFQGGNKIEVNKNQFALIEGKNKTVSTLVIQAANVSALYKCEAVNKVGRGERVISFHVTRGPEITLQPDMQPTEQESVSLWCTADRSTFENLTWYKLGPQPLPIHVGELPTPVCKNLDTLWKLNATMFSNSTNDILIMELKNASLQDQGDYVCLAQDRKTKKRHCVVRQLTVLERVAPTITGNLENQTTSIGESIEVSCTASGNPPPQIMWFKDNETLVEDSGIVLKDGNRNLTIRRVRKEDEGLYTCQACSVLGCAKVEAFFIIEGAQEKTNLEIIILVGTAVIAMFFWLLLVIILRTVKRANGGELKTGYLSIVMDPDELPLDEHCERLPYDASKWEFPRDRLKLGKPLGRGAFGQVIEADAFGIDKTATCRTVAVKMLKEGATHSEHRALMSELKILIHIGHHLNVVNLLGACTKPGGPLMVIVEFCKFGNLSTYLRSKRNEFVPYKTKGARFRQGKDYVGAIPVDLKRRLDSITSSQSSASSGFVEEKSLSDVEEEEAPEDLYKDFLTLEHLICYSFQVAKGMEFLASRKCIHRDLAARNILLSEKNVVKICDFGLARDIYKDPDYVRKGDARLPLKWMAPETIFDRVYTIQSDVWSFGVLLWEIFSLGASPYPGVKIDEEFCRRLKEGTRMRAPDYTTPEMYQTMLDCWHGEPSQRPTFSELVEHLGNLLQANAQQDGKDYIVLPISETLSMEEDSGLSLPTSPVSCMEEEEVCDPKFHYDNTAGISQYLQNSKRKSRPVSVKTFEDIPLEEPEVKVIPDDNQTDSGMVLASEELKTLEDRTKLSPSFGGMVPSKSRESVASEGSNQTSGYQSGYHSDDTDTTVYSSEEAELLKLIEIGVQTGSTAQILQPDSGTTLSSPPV
Chain of Mast/stem cell growth factor receptor Kit (P10721 whole entry): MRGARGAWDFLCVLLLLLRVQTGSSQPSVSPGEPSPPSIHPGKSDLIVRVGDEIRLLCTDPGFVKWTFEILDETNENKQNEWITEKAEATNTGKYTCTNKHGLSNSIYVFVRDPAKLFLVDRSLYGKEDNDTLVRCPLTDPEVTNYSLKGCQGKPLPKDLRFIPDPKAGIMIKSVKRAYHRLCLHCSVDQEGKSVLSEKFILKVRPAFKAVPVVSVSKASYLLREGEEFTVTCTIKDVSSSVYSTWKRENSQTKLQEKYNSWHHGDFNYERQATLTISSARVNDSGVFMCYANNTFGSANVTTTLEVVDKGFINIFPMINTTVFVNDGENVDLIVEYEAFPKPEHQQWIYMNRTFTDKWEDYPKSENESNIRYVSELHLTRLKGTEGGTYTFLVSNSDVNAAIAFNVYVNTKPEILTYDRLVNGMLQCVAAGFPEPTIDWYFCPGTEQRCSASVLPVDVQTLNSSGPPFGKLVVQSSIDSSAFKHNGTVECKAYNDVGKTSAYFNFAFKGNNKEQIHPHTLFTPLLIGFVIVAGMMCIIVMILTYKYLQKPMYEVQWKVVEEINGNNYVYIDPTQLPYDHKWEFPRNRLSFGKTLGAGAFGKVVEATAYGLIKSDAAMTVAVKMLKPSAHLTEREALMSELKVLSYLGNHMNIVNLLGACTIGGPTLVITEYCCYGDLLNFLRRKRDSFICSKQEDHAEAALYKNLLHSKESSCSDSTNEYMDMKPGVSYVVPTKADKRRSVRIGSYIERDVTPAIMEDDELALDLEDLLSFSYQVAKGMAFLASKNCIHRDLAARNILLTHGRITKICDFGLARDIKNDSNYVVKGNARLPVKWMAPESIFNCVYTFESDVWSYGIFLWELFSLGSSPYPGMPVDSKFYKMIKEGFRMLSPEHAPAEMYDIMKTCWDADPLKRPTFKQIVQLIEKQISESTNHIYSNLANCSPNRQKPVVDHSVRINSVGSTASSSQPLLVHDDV

| Compound | IC50 [1] | IC50 [2] | IC50 [3] | IC50 [15] | further results |
| --- | --- | --- | --- | --- | --- |
| N[C@H](CNc1cnc(-c2ccc3cnccc3c2)s1)Cc1ccc(C(F)(F)F)cc1 | 187 nM | 1070 nM | 404 nM | – | – |
| N[C@H](CNc1ncc(-c2ccc3c(c2)CC(=O)N3)s1)Cc1ccc(C(F)(F)F)cc1 | – | 185 nM | 18.3 nM | 300 nM | IC50 [4]: 630 nM; IC50 [5]: 110 nM; IC50 [6]: 300 nM; inhibition in vivo at 30 mg/kg (Mus musculus [7]): 43%; Activity (Mus musculus [8]): 2%; inhibition (U-87 MG): Dose-dependent effect; half-life [9]: 4.3 h; concentration at 6 h [10]: 3.5 µM; bioavailability [11]: 64%; Vd [12]: 6.8 L/kg; IC50 [13]: 250 nM; concentration at 3 h [14]: 6.2 µM; inhibition in vivo at 30 mg/kg [16]: 93%; AUC(0-t) at 24 h [17]: 2600 ng·h/mL; Cmax [18]: 417 ng/mL |
| Cn1c(=O)[nH]c2ccc(-c3cnc(NC[C@@H](N)Cc4ccc(C(F)(F)F)cc4)s3)cc21 | 179 nM | 276 nM | 15.4 nM | 630 nM | – |
| Nc1noc2ccc(-c3cnc(NC[C@@H](N)Cc4ccc(C(F)(F)F)cc4)s3)cc12 | 417 nM | > 2000 nM | 453 nM | – | – |
| N[C@H](CNc1ncc(-c2ccc3[nH]ncc3c2)s1)Cc1ccc(Cl)cc1 | 39.9 nM | – | 8.5 nM | 730 nM | Ratio IC50 (U-87MG ATCC): 86 |
| N[C@H](CNc1ncc(-c2ccc3nnccc3c2)s1)Cc1ccc(C(F)(F)F)cc1 | 489 nM | > 2000 nM | 141 nM | – | – |
| N[C@H](CNc1ncc(-c2ccc3c(c2)CCC(=O)N3)s1)Cc1ccc(C(F)(F)F)cc1 | 2400 nM | > 25000 nM | 3320 nM | – | – |
| NC(=O)c1ccc(-c2cnc(NC[C@@H](N)Cc3ccc(C(F)(F)F)cc3)s2)cc1 | > 3000 nM | > 10000 nM | > 3000 nM | – | – |
| N[C@H](CNc1ncc(-c2ccc3c(c2)CNC3=O)s1)Cc1ccc(C(F)(F)F)cc1 | 356 nM | > 9000 nM | 95 nM | 6000 nM | – |
| N[C@H](CNc1cc(-c2ccc3cnccc3c2)no1)Cc1ccc(C(F)(F)F)cc1 | 40 nM | 93 nM | 17 nM | – | – |
| N[C@H](CCc1nc(-c2ccc3cnccc3c2)no1)Cc1ccc(C(F)(F)F)cc1 | 980 nM | 4630 nM | 1600 nM | – | – |
| N[C@H](CNc1ncc(-c2ccc3cn[nH]c(=O)c3c2)s1)Cc1ccc(C(F)(F)F)cc1 | 485 nM | > 1000 nM | > 1000 nM | – | – |
| N[C@H](CNc1nnc(-c2ccc3cnccc3c2)s1)Cc1ccc(C(F)(F)F)cc1 | 7.6 nM | – | 3.2 nM | – | – |
| N[C@H](CNc1ncc(-c2ccc3[nH]c(=O)oc3c2)s1)Cc1ccc(C(F)(F)F)cc1 | 326 nM | 138 nM | 8 nM | 500 nM | half-life [9]: 3.8 h; bioavailability [11]: 11%; Vd [12]: 6.7 L/kg; AUC(0-t) at 24 h [17]: 348 ng·h/mL; clearance [19]: 26.7 mL/min/kg; Cmax [18]: 68 ng/mL |
| N[C@H](CNc1ncc(-c2ccc3cn[nH]c3c2)s1)Cc1ccc(C(F)(F)F)cc1 | 334 nM | > 1000 nM | 613 nM | – | – |
| N[C@H](CNc1ncc(-c2ccc3cncnc3c2)s1)Cc1ccc(C(F)(F)F)cc1 | 126 nM | 136 nM | 35 nM | 1300 nM | Ratio IC50 (U-87MG ATCC): 37 |
| Cn1nc(N)c2ccc(-c3cnc(NC[C@@H](N)Cc4ccc(C(F)(F)F)cc4)s3)cc21 | 119 nM | > 2000 nM | 2410 nM | – | – |
| N[C@H](CNc1ncc(-c2ccc3[nH]c(=O)sc3c2)s1)Cc1ccc(C(F)(F)F)cc1 | 143 nM | 285 nM | 27 nM | 920 nM | – |
| N[C@H](CCc1cc(-c2ccc3cnccc3c2)no1)Cc1ccc(C(F)(F)F)cc1 | 50 nM | 117 nM | 40 nM | 3800 nM | Ratio IC50 (U-87MG ATCC): 95 |
| N[C@H](CNc1ncc(-c2ccc3cnccc3c2)s1)Cc1ccc(C(F)(F)F)cc1 | 5.9 nM | 12.4 nM | 4.9 nM | 430 nM | inhibition in vivo at 30 mg/kg (Mus musculus [7]): 4%; Ratio IC50 (U-87MG ATCC): 88; half-life [9]: 2.9 h; concentration at 6 h [10]: 1.5 µM; bioavailability [11]: 20%; Vd [12]: 7.1 L/kg; AUC(0-t) at 24 h [17]: 387 ng·h/mL; clearance [19]: 45 mL/min/kg; Cmax [18]: 66 ng/mL |
| N[C@H](CNc1nnc(-c2ccc3cnccc3c2)o1)Cc1ccc(C(F)(F)F)cc1 | 133 nM | 348 nM | 85 nM | – | – |
| Nc1cc2cc(-c3cnc(NC[C@@H](N)Cc4ccc(C(F)(F)F)cc4)s3)ccc2cn1 | 8.6 nM | 15.4 nM | 11.6 nM | 890 nM | Ratio IC50 (U-87MG ATCC): 77 |
| Cn1ncc2ccc(-c3cnc(NC[C@@H](N)Cc4ccc(C(F)(F)F)cc4)s3)cc21 | 230 nM | – | 895 nM | – | – |
